Inhibition data for 52 molecules are collected here from PubChem BioAssay AID743208 (The Scripps Research Institute Molecular Screening Center, 2013).

The whole screen tested about 2,100 compounds, of which about 30 (1%) were called active. A selection follows. Unmarked numbers belong to inactive results.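 The calls were made as follows: active = inhibition above about 20% chosen separately for each screening run (limit read from the data); inactive = the rest.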

Sequence of Disintegrin and metalloproteinase domain-containing protein 10 (Homo sapiens) (O14672 214-748 limits assumed): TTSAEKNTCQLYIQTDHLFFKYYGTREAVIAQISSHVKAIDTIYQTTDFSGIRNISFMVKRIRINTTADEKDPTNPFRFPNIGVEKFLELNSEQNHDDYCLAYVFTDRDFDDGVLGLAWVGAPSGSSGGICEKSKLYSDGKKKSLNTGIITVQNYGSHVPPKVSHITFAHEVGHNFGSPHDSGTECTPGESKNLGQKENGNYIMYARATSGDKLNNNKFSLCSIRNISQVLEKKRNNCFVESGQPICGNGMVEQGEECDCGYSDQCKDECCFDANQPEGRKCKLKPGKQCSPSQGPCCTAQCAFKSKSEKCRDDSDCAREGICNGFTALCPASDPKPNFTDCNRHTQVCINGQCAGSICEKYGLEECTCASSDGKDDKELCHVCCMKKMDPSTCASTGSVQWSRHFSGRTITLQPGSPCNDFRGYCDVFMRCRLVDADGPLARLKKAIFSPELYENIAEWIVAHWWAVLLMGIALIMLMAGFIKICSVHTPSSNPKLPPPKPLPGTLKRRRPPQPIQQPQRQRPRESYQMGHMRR

This assay addresses Disintegrin and metalloproteinase domain-containing protein 10 (Homo sapiens) (UniProt O14672). Kind of assay: blockers of ADAM10 peptide cleavage – biochemical, QFRET, triplicate, confirmation (AID 743208).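 Also: 0% = DMSO wells and 100% = marimastat wells.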 The note with it: EDANS fluorescence, at 6.95 µM, hits give high values. The essentials:
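Material: ADAM10 enzyme, FRET peptide substrate | Technique: Fluorescence of cleaved EDANS peptide, excitation 359 nm, emission 460 nm | Evaluation: % inhibition relative to DMSO and marimastat wells | Repeats: Triplicate per compound | Times: 30 min preincubation and 3 h reaction at 25 °C | Benchmarks: DMSO low control, 1 µM marimastat high control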
`CC1(C)C=Cc2c(ccc3c2OC[C@@H](c2ccc(O)cc2O)C3)O1`: the inhibition – broadly, the drop in the measured response relative to a control, in per cent – was 9.96%.
The result for `CCOc1cc(/C=N/NC(=O)c2cc(-c3ccccc3)nc3ccccc23)ccc1O` reads 9.93%; that for `C=C(C)COc1ccc(-c2n[nH]c(C)c2-c2ccccc2)c(O)c1`, 5.81%; that for `Cc1cccc(CCNS(=O)(=O)c2ccc(S(=O)(=O)NC3CCCC3)cc2)c1`, 0.65%.
To `Cc1ccccc1-n1c(SCC(=O)Nc2cccc3ccccc23)nc(O)cc1=O` belongs -0.12%; to `COc1ccccc1CC1(C)C(=O)Nc2ccc(OC(F)(F)F)cc21` (configuration not stated), 0.74%; to `O=C(OCc1ccc(-c2ccccc2)cc1)c1cccc(O)c1`, 12.8%.
The result for `O=S(=O)(c1cccc(S(=O)(=O)N2CCC(n3nnc4ccccc43)CC2)c1)N1CCCCC1` reads 0.35%.
`COc1cccc(NC(=O)CN2CCN(c3nc(-c4cccc(OC)c4)cs3)CC2)c1`: the inhibition is 8.73%.
The result for `C=CCC[C@@H](Cc1ccc(F)cc1)C(=O)O[C@H](CNC(=O)[C@H](CC=C)CC(=O)N(CCO)Cc1ccccc1)c1ccccc1` reads 11.4%; that for `COc1cccc(NC(=O)C2C(c3ccccc3)C2(Cl)Cl)c1` (configuration not stated), 5.98%; that for `CCOc1cc(NC(=O)c2ccccc2C(=O)O)c(OCC)cc1NC(=O)c1ccccc1F`, 3.74%.
To `O=C(Cc1ccc(Cl)c(Cl)c1)Nc1ccc(SC(F)F)cc1` belongs 7.73%; to `COc1cccc(CC2(CO)CCCN(Cc3ccc(OC(F)F)cc3)C2)c1` (configuration not stated), -1.93%.
With `Cc1cc(O)ccc1-c1cc(C(=O)NCc2cc(C(F)(F)F)cc(C(F)(F)F)c2)[nH]n1`, the inhibition is 1.37%.
To `Cn1nc(C(F)(F)F)c(C(=O)Nc2cccc(C(F)(F)F)c2)c1SCc1ccc(Cl)cc1` belongs 7.28%.
To `CCC(C)(C)c1ccc(Oc2ccc(NC(=O)COC(=O)C3=COCCO3)cc2)cc1` belongs 9.01%; to `Cc1[nH]c2ccccc2c1C(=O)COC(=O)c1c(-c2ccccc2)noc1C`, 3.43%.
To `Cn1c(CNc2nc(-c3ccccc3)cs2)nnc1SCC(=O)c1ccccc1` belongs 0.21%; to `COc1cc(/C=N/n2c(C)n[nH]c2=S)ccc1OCc1ccccc1`, -0.86%; to `COc1ccc(C(CCN(Cc2ccc(OC)c(OC)c2)C(=O)CCl)c2ccccc2)cc1` (configuration not stated), 2.71%.
Regarding `O=S(=O)(c1ccccc1)N(Cc1cccc(F)c1)c1ccccc1`, the inhibition was 3.92%.
To `Cc1ccc(N(NC(=O)C(C)(C)O)C(=O)c2ccccc2)cc1C` belongs 0.68%.
To `Cc1ccc(C)c(NC(=S)NNC(=O)c2csc(C)c2)c1` belongs 3.38%; to `Cc1ccc(/C=N/NC(=O)CSc2nc3ccccc3o2)cc1`, 0.27%; to `COc1ccc(OCCCn2cccc2/C=C2/C(=N)N3OC(C)=CC3=NC2=O)cc1`, 1.45%.
The result for `COc1ccc(C(=O)NN2C(=O)C3C(c4ccccc4)C=CC(c4ccccc4)C3C2=O)cc1` (configuration not stated) reads 6.22%; that for `COc1ccc(S(=O)(=O)N2CCN(C(C)C(=O)Nc3ccc(C(C)C)cc3)CC2)cc1` (configuration not stated), 4.39%; that for `COc1ccc(C2CC(c3ccccc3)=NN2C(=O)COC(=O)COc2ccccc2)cc1` (configuration not stated), 8.14%.
For the molecule `O=C(CSCc1ccc(Br)cc1)Nc1ccc(S(=O)(=O)N2CCCCCC2)cc1`, the inhibition was 7.76%.
The result for `Cc1cnc(C(=O)OCc2c(C)cc(C(C)(C)C)cc2C)cn1` reads 0.57%; that for `Cc1cc(Nc2ccccc2)n(C(=O)c2ccc(N)cc2)n1`, 2.25%.
To `CCCCCc1c(-c2ccc(OC)c(OC)c2)ncn1CCc1ccccc1OC` belongs 5.03%.
The result for `O=C(CC1SC(=Nc2ccccc2)N(Cc2ccccn2)C1=O)Nc1cccc(Cl)c1` (configuration not stated) reads 7.51%; that for `CC(C)(C)c1ccc(S(=O)(=O)NCC2CCN(C(=O)C(=O)c3cc4ccccc4o3)CC2)cc1`, 6.76%; that for `CCCC(=O)n1nc(NCc2ccc(OC)cc2)nc1NCc1ccc(OC)cc1`, 9.12%.
As to `O=C1[C@H]2[C@@H](c3ccc(F)cc3)N3C(=O)N(c4ccc(C(F)(F)F)cc4)C(=O)[C@@]3(Cc3ccccc3)[C@H]2C(=O)N1C1CCCCC1`, the inhibition is 8.51%.
The result for `CN(C)S(=O)(=O)c1cccc(NC(=O)COC(=O)C2(c3ccccc3F)CCCC2)c1` reads 2.23%; that for `O=C(NC(Cc1c[nH]c2ccccc12)C(=O)N/N=C/c1ccc(Br)cc1)c1cccs1` (configuration not stated), 9.54%.
The result for `S=c1[nH]cc(-c2ccc(Cl)cc2)n1-c1ccccc1` reads 1.28%.
As to `COC(=O)[C@@]12C[C@@H](CC(=O)NCCCCc3ccccc3)C(=O)N(CCc3ccc(OC)c(OC)c3)C1=CCC(C)(C)C2`, the inhibition was 5.78%.
To `O=C(COC(=O)CCCSc1nc2ccccc2[nH]1)Nc1ccc(Oc2ccccc2)cc1` belongs 10.7%; to `COc1ccc([C@@H]2[C@@H]3C(=O)N(C(C)(C)C)C(=O)[C@@H]3[C@]3(Cc4ccccc4)C(=O)N(c4cccc(Br)c4)C(=O)N23)cc1`, 5.88%; to `CC1(Cc2cccc(C#N)c2)C(=O)Nc2ccc(-c3cccc(C(F)(F)F)c3)cc21` (configuration not stated), 10.6%.
The result for `Cc1ccc(NC(=O)c2nc[nH]c2C(=O)N[C@@H](CCCCNC(=O)OC(C)(C)C)C(=O)OC(C)(C)C)cc1` reads 11.2%.
To `O=Cc1cn(CCOc2ccc(F)cc2)c2ccccc12` belongs 2.15%; to `CCOc1ccc(Nc2oc(Cc3ccccc3)nc2C#N)cc1`, 1.49%; to `N/C(Cc1ccc([N+](=O)[O-])cc1)=N\OC(=O)COc1ccc2ccccc2c1`, 3.81%.
On to `CC(C)(C)OC(=O)N1CCC(NC(=O)c2[nH]cnc2C(=O)N[C@@H](Cc2ccccc2)C(=O)OCc2ccccc2)CC1`, for which the inhibition was 9.68%.
Consider `Cc1cc(C)cc(NS(=O)(=O)c2ccc(Oc3ncc(C(F)(F)F)cc3Cl)cc2)c1`, for which the inhibition was 10.8%.
As to `Cc1ccc(S(=O)(=O)N2CCN(C(=O)COC(=O)c3c(C)cc(C)cc3C)CC2)c(C)c1`, the inhibition was 5.29%.
To `Cc1ccc(S(=O)(=O)N(CC(=O)Nc2cccnc2)c2ccc(Br)cc2)cc1` belongs 2.78%.
